Test results: ChEMBL document CHEMBL4038284, “Synthesis of novel quinoline-based 4,5-dihydro-1H-pyrazoles as potential anticancer, antifungal, antibacterial and antiprotozoal agents” (Eur J Med Chem, 2017)
Converted amounts (≈) assume the structure as drawn.

Tests used:
Staphylococcus aureus [1] = assay: Antibacterial activity against vancomycin-intermediate Staphylococcus aureus after 24 hrs by resazurin dye based microdilution assay; format: functional
In short: (§1)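 MIC taken as the lowest concentration giving visible inhibition and/or by resazurin (1 mg/mL). Gentamicin was the control. Run in duplicate, repeated at least three times.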

Pseudomonas aeruginosa = assay: Antibacterial activity against Pseudomonas aeruginosa ATCC 27853 after 24 hrs by resazurin dye based microdilution assay; format: functional; details: ATCC 27853, 24 h; in short: as §1
Cryptococcus neoformans [2] = assay: Growth inhibition of Cryptococcus neoformans ATCC 32264 at 31.25 ug/ml incubated for 48 hrs under dark condition by broth microdilution method relative to control; format: functional; details: ATCC 32264, 48 h, read-out: GI
In short: (§2)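 CLSI M27-A3 broth microdilution in RPMI-1640, DMSO ≤1%. Inoculum 1-5 × 10^3 CFU/mL. Incubated 48 h at 30 °C, dark. % inhibition = 100 − (OD405 test − sterility control)/(OD405 growth control − sterility control), with growth and sterility control wells. Triplicate.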

Candida albicans [3] = assay: Growth inhibition of Candida albicans ATCC 10231 at 7.8 ug/ml incubated for 48 hrs under dark condition by broth microdilution method relative to control; format: functional; details: ATCC 10231, 48 h, read-out: GI; in short: as §2
U-937 = assay: Cytotoxicity against human U937 cells after 72 hrs by MTT assay; format: cell-based; details: u-937, 72 h
In short: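 Exponentially growing U-937 at 1 × 10^5 cells/mL in RPMI-1640 with 10% FBS were exposed to 200, 50, 12.5 and 3.125 µg/mL for 72 h at 37 °C, 5% CO2. MTT for 3 h, stopped with isopropanol/SDS, formazan read at 570 nm, blank-corrected. LC50 by Probit from % viability against untreated cells. Triplicate, at least two independent experiments.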

Candida albicans [4] = assay: Antifungal activity against Candida albicans ATCC 10231 incubated for 48 hrs under dark condition by broth microdilution method; format: functional; details: ATCC 10231, 48 h
In short: (§3)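 CLSI M27-A3 broth microdilution in RPMI-1640, DMSO ≤1%, compounds at 250-0.98 µg/mL final. Inoculum 1-5 × 10^3 CFU/mL. Incubated 48 h at 30 °C in a moist dark chamber, read at OD405. MIC80 and MIC50 taken from % inhibition dose-response curves (mean ± SEM, triplicate). Amphotericin B was the positive control.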

Candida albicans [5] = assay: Growth inhibition of Candida albicans ATCC 10231 at 62.5 ug/ml incubated for 48 hrs under dark condition by broth microdilution method relative to control; format: functional; details: ATCC 10231, 48 h, read-out: GI; in short: as §2
Candida albicans [6] = assay: Growth inhibition of Candida albicans ATCC 10231 at 125 ug/ml incubated for 48 hrs under dark condition by broth microdilution method relative to control; format: functional; details: ATCC 10231, 48 h, read-out: GI; in short: as §2
Staphylococcus aureus [7] = assay: Antibacterial activity against methicillin-sensitive Staphylococcus aureus ATCC 25923 after 24 hrs by resazurin dye based microdilution assay; format: functional; details: ATCC 25923, 24 h; in short: as §1
Plasmodium falciparum = assay: Antiplasmodial activity against chloroquine-sensitive Plasmodium falciparum 3D7 assessed as reduction in parasitic LDH activity after 48 hrs by Malstat reagent based […] method; format: functional; details: 3D7, 48 h
In short: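 Unsynchronized P. falciparum 3D7 at 0.5% parasitemia and 1% hematocrit in RPMI with 3% Albumax II. Exposed to 100, 25, 6.25 and 1.56 µg/mL for 48 h at 37 °C under 90% N2/5% CO2/5% O2. After three freeze-thaw cycles, LDH measured with Malstat and NBT/PES, 1 h in the dark, read at 650 nm. IC50 by Probit; triplicate, ≥2 experiments.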

Staphylococcus aureus [8] = assay: Antibacterial activity against methicillin-resistant Staphylococcus aureus ATCC 43300 after 24 hrs by resazurin dye based microdilution assay; format: functional; details: ATCC 43300, 24 h
In short: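 Broth microdilution in Mueller Hinton broth, inoculum 5 × 10^5 – 8 × 10^5. Compound stocks diluted in MHB with 5% DMSO and 0.1% Tween 80. Incubation 24 h at 35-37 °C. MIC is the lowest concentration with visible growth inhibition and/or by resazurin (1 mg/mL) read-out. Gentamicin as control. Run in duplicate, replicated at least three times.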

Candida albicans [9] = assay: Growth inhibition of Candida albicans ATCC 10231 at 15.62 ug/ml incubated for 48 hrs under dark condition by broth microdilution method relative to control; format: functional; details: ATCC 10231, 48 h, read-out: GI; in short: as §2
Cryptococcus neoformans [10] = assay: Growth inhibition of Cryptococcus neoformans ATCC 32264 at 3.4 ug/ml incubated for 48 hrs under dark condition by broth microdilution method relative to control; format: functional; details: ATCC 32264, 48 h, read-out: GI
Klebsiella pneumoniae [11] = assay: Antibacterial activity against carbapenemase positive Klebsiella pneumoniae BAA 1705 after 24 hrs by resazurin dye based microdilution assay; format: functional; details: BAA 1705, 24 h; in short: as §1
Cryptococcus neoformans [12] = assay: Growth inhibition of Cryptococcus neoformans ATCC 32264 at 7.8 ug/ml incubated for 48 hrs under dark condition by broth microdilution method relative to control; format: functional; details: ATCC 32264, 48 h, read-out: GI; in short: as §2
Trypanosoma cruzi = assay: Antitrypanosomal activity against Trypanosoma cruzi Tulahuen intracellular amastigote harboring LacZ infected in human U937 cells after 72 hrs by CPRG/Nonidet reagent based spectrophotometric method; format: functional, cell-based; details: U-937, 72 h
In short: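 U-937 cells at 2.5 × 10^5 cells/mL in RPMI-1640 with 10% serum and 0.1 µg/mL PMA were infected with β-galactosidase-transfected Tulahuen epimastigotes at 5 parasites per cell. Infected cells were exposed to 50, 12.5, 3.125 and 0.78 µg/mL for 72 h. CPRG (100 uM) and 0.1% Nonidet P-40 were added for 3 h, read at 570 nm. EC50 by Probit. Triplicate, at least two experiments; benznidazole as reference.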

Cryptococcus neoformans [13] = assay: Growth inhibition of Cryptococcus neoformans ATCC 32264 at 250 ug/ml incubated for 48 hrs under dark condition by broth microdilution method relative to control; format: functional; details: ATCC 32264, 48 h, read-out: GI; in short: as §2
Escherichia coli = assay: Antibacterial activity against Escherichia coli ATCC 25922 after 24 hrs by resazurin dye based microdilution assay; format: functional; details: ATCC 25922, 24 h; in short: as §1
Cryptococcus neoformans [14] = assay: Growth inhibition of Cryptococcus neoformans ATCC 32264 at 15.62 ug/ml incubated for 48 hrs under dark condition by broth microdilution method relative to control; format: functional; details: ATCC 32264, 48 h, read-out: GI; in short: as §2
Candida albicans [15] = assay: Growth inhibition of Candida albicans ATCC 10231 at 3.4 ug/ml incubated for 48 hrs under dark condition by broth microdilution method relative to control; format: functional; details: ATCC 10231, 48 h, read-out: GI
Klebsiella pneumoniae [16] = assay: Antibacterial activity against ESBL positive Klebsiella pneumoniae ATCC 700603 after 24 hrs by resazurin dye based microdilution assay; format: functional; details: Klebsiella pneumoniae, 700603, 24 h; in short: as §1
Neisseria gonorrhoeae = assay: Antibacterial activity against beta lactamase positive Neisseria gonorrhoeae ATCC 31426 by oxidase test; format: functional
In short: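 Agar dilution MIC on GC agar with 1% isovitalex containing increasing compound concentrations. Plates inoculated with about 1×10^4 CFU (5 µL). MIC is the lowest concentration that inhibited growth, with growth confirmed by oxidase test. Run in duplicate, repeated at least three times.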

Cryptococcus neoformans [17] = assay: Antifungal activity against Cryptococcus neoformans ATCC 32264 incubated for 48 hrs under dark condition by broth microdilution method; format: functional; details: ATCC 32264, 48 h; in short: as §3
Leishmania panamensis = assay: Antileshmanial activity against EpiR/GFP fused Leishmania panamensis MHOM/CO/87/UA140 intracellular amastigotes infected in human […] cells after 72 hrs by flow cytometric method; format: functional, cell-based; details: MHOM/CO/87/UA140, 72 h
In short: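 PMA-treated U-937 cells (3 × 10^5 cells/mL) infected with stationary-phase GFP L. panamensis promastigotes (15:1), 3 h at 34 °C, then washed. After 24 h, compounds added at 50, 12.5, 3.125 and 0.78 µg/mL for 72 h at 37 °C. EC50 by Probit; triplicate, two experiments.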

Cryptococcus neoformans [18] = assay: Growth inhibition of Cryptococcus neoformans ATCC 32264 at 125 ug/ml incubated for 48 hrs under dark condition by broth microdilution method relative to control; format: functional; details: ATCC 32264, 48 h, read-out: GI; in short: as §2
Candida albicans [19] = assay: Growth inhibition of Candida albicans ATCC 10231 at 250 ug/ml incubated for 48 hrs under dark condition by broth microdilution method relative to control; format: functional; details: ATCC 10231, 48 h, read-out: GI; in short: as §2
Candida albicans [20] = assay: Growth inhibition of Candida albicans ATCC 10231 at 31.25 ug/ml incubated for 48 hrs under dark condition by broth microdilution method relative to control; format: functional; details: ATCC 10231, 48 h, read-out: GI; in short: as §2
Cryptococcus neoformans [21] = assay: Growth inhibition of Cryptococcus neoformans ATCC 32264 at 62.5 ug/ml incubated for 48 hrs under dark condition by broth microdilution method relative to control; format: functional; details: ATCC 32264, 48 h, read-out: GI; in short: as §2

| Structure (SMILES) | MIC (Staphylococcus aureus [1]) [µg/mL] | MIC (Pseudomonas aeruginosa) [µg/mL] | inhibition of growth at 31.25 µg/mL (Cryptococcus neoformans [2]) [%] | inhibition of growth at 7.8 µg/mL (Candida albicans [3]) [%] | LC50 (U-937) [µg/mL] | MIC50 (Candida albicans [4]) [µg/mL] | MIC80 (Candida albicans [4]) [µg/mL] | inhibition of growth at 62.5 µg/mL (Candida albicans [5]) [%] | inhibition of growth at 125 µg/mL (Candida albicans [6]) [%] | MIC (Staphylococcus aureus [7]) [µg/mL] | EC50 (Plasmodium falciparum) [µg/mL] | MIC (Staphylococcus aureus [8]) [µg/mL] | inhibition of growth at 15.62 µg/mL (Candida albicans [9]) [%] | inhibition of growth at 3.4 µg/mL (Cryptococcus neoformans [10]) [%] | MIC (Klebsiella pneumoniae [11]) [µg/mL] | inhibition of growth at 7.8 µg/mL (Cryptococcus neoformans [12]) [%] | EC50 (Trypanosoma cruzi) [µg/mL] | inhibition of growth at 250 µg/mL (Cryptococcus neoformans [13]) [%] | MIC (Escherichia coli) [µg/mL] | inhibition of growth at 15.62 µg/mL (Cryptococcus neoformans [14]) [%] | also measured |
| --- | --- | --- | --- | --- | --- | --- | --- | --- | --- | --- | --- | --- | --- | --- | --- | --- | --- | --- | --- | --- | --- |
| Clc1cc(Cl)cc(N2N=C(c3ccccc3)CC2c2cccc(Nc3ccnc4cc(Cl)ccc34)c2)c1 (stereo not given) | > 1000 | > 1000 | 2.16 | 0 | > 200 | ≥ 250 | ≥ 250 | 0 | 2.17 | > 1000 | 12.5 (≈ 23.1 µM) | > 1000 | 0 | 0 | > 1000 | 0 | 32.6 (≈ 60 µM) | 7.5 | > 1000 | 1.36 | inhibition of growth at 3.4 µg/mL (Candida albicans [15]): 0%; MIC (Klebsiella pneumoniae [16]): > 1000 µg/mL; MIC (Neisseria gonorrhoeae): > 1000 µg/mL; MIC50 (Cryptococcus neoformans [17]): ≥ 250 µg/mL; MIC80 (Cryptococcus neoformans [17]): ≥ 250 µg/mL; EC50 (Leishmania panamensis): 17.8 µg/mL (≈ 32.8 µM); inhibition of growth at 125 µg/mL (Cryptococcus neoformans [18]): 3.29%; inhibition of growth at 250 µg/mL (Candida albicans [19]): 11.2%; inhibition of growth at 31.25 µg/mL (Candida albicans [20]): 0%; inhibition of growth at 62.5 µg/mL (Cryptococcus neoformans [21]): 3.07% |
| CC(=O)N1N=C(c2ccc(Cl)cc2)CC1c1cccc(Nc2ccnc3cc(Cl)ccc23)c1 (stereo not given) | > 1000 | > 1000 | 28.1 | 19.6 | 17 (≈ 35.8 µM) | ≥ 250 | ≥ 250 | 22.5 | 38.8 | > 1000 | 26.3 (≈ 55.4 µM) | > 1000 | 20 | 11.1 | > 1000 | 26.7 | 6.57 (≈ 13.8 µM) | 100 | > 1000 | 18.7 | inhibition of growth at 3.4 µg/mL (Candida albicans [15]): 14.7%; MIC (Klebsiella pneumoniae [16]): > 1000 µg/mL; MIC (Neisseria gonorrhoeae): > 1000 µg/mL; MIC50 (Cryptococcus neoformans [17]): 125 µg/mL (≈ 263 µM); MIC80 (Cryptococcus neoformans [17]): 250 µg/mL (≈ 526 µM); EC50 (Leishmania panamensis): 5.53 µg/mL (≈ 11.6 µM); inhibition of growth at 125 µg/mL (Cryptococcus neoformans [18]): 53.4%; inhibition of growth at 250 µg/mL (Candida albicans [19]): 40.9%; inhibition of growth at 31.25 µg/mL (Candida albicans [20]): 21.6%; inhibition of growth at 62.5 µg/mL (Cryptococcus neoformans [21]): 32.2% |
